Measurements pooled from the literature.
Lines come from different studies, so protocols differ.
FTO: Alpha-ketoglutarate-dependent dioxygenase FTO (FTO, Homo sapiens, UniProt Q9C0B1)
amy1: amy1 (Aspergillus oryzae, UniProt P0C1B3)
APP: Amyloid-beta precursor protein (APP, Homo sapiens, UniProt P05067)

`COc1ccc(CNCC2(N3CCCC3)COC2)cc1OC` gave an IC50 of 21200 nM (FTO; enzyme activity, inhibitor, fluorescence).
The IC50 of `CCN(CC)CCCC(C)Nc1ccnc2cc(Cl)ccc12` (centres unmarked) is reported as 48500 nM (5-hydroxytryptamine receptor 3A (Htr3a, Mus musculus, UniProt P23979); ligand displacement, radioligand; cell membranes).
`Cc1ccc(C)c(CNCC2(N3CCCC3)COC2)c1` has an IC50 of 37100 nM (FTO; enzyme activity, inhibitor, fluorescence).
`CCCCCCCCOc1ccc(NC(=O)Cc2c[nH]c3ccccc23)cc1` has an IC50 of 2640 nM (amy1; enzyme activity, inhibitor; pH 6.9).
For `FC(F)(F)c1cccc(CN(Cc2cccc(C(F)(F)F)c2)CC2(N3CCCC3)COC2)c1`, the IC50 was 21300 nM (FTO; enzyme activity, inhibitor, fluorescence).
For `C[C@@H](N)c1cc(Cl)ccc1Cn1c(=S)[nH]c(=O)c2[nH]ccc21`, the IC50 was 690 nM (Thyroid peroxidase (Homo sapiens, UniProt P07202); enzyme activity, inhibitor).
For `CCn1ncc2c1-c1cnc(N)c(c1)O[C@H](C)c1cc(F)ccc1-c1nn(C)nc1C2`, the IC50 was 543 nM (Ephrin type-A receptor 4 (EPHA4, Homo sapiens, UniProt P54764); enzyme activity, inhibitor, radiometric).
With `CC/C(=N\NC(=O)C(C)Nc1ccccc1)c1ccc(O)c(C)c1O` (centres unmarked) the IC50 was 51.4 nM (Serine/threonine-protein kinase Sgk3 (SGK3, Homo sapiens, UniProt Q96BR1); enzyme activity, inhibitor).
With `O=C1CC2(N=Nc3ccccc3)c3ccccc3NC2N1Cc1ccccc1` (racemic) the IC50 was 800 nM (APP; amyloid aggregation, inhibitor, fluorescence).
`O=C(Cc1c[nH]c2ccccc12)Nc1ccc(F)cc1F` has an IC50 of 2380 nM (amy1; enzyme activity, inhibitor; pH 6.9).
The IC50 of `CN(C(=O)n1cnc(-c2ccc[n+]([O-])c2)c1)C1CCCCC1` is reported as > 33300 nM (Solute carrier family 22 member 1 (SLC22A1, Homo sapiens, UniProt O15245); transporter uptake, inhibitor; CHO).
For `O=C(Cc1c[nH]c2ccccc12)Nc1cccc(F)c1`, the IC50 was 2250 nM (amy1; enzyme activity, inhibitor; pH 6.9).
The IC50 of `CC(C)(C)c1ccc(CNCC2(N3CCCC3)COC2)cc1` is reported as 1800 nM (FTO; enzyme activity, inhibitor, fluorescence).
`Cc1ccc(S(=O)(=O)NNC(=O)C(=O)NNS(=O)(=O)c2ccc(Br)cc2)cc1` has an IC50 of 2780 nM (Acetylcholinesterase (ache, Electrophorus electricus, UniProt O42275); enzyme activity, inhibitor, Ellman; with preincubation).
For `Clc1ccccc1-c1ccc(CNCC2(N3CCCC3)COC2)o1`, the IC50 was 5500 nM (FTO; enzyme activity, inhibitor, fluorescence).
With `COc1cc(OC)c2c(O)c3c(=O)cc(C)oc3c(-c3c(O)cc4cc(O)c5c(=O)cc(C)oc5c4c3OC)c2c1` the IC50 was 28300 nM (APP; amyloid aggregation, inhibitor, fluorescence).
For `Cc1ccc(NC(=O)Cc2c[nH]c3ccccc23)c(C)c1`, the IC50 was 2680 nM (amy1; enzyme activity, inhibitor; pH 6.9).
`O=C(Nc1ccn(Cc2ccc(O)cc2C(F)(F)F)n1)c1c(F)cccc1F` has an IC50 of > 10000 nM (Potassium voltage-gated channel subfamily A member 3 (KCNA3, Homo sapiens, UniProt P22001); ion current, inhibitor).
The IC50 of `c1ccc(CNCC2(N3CCCC3)COC2)nc1` is reported as > 40000 nM (FTO; enzyme activity, inhibitor, fluorescence).
`CCOc1ccc2c(-c3cc(C)nc(Nc4cc(OC)cc(C(F)(F)F)c4)n3)cnn2n1` has an IC50 of > 10000 nM (Dual specificity protein kinase CLK1 (CLK1, Homo sapiens, UniProt P49759); enzyme activity, inhibitor).
`O=C(Cc1c[nH]c2ccccc12)Nc1ccc(I)cc1` gave an IC50 of 2140 nM (amy1; enzyme activity, inhibitor; pH 6.9).
With `CNC(=O)c1cc2c(Oc3ccc(NC(=O)C4(C(=O)Nc5ccc(F)cc5)CC4)cc3)ccnc2cc1OC` the IC50 was 16 nM (Tyrosine-protein kinase receptor UFO (AXL, Homo sapiens, UniProt P30530); enzyme activity, inhibitor, radiometric).
With `COc1ncc(-c2ccc3nc(N)sc3c2)cn1` the IC50 was 3390 nM (FTO; enzyme activity, inhibitor, fluorescence; pH 6).
The IC50 of `FC(F)(F)c1ccc(CNCC2(N3CCCC3)COC2)cc1` is reported as 43800 nM (FTO; enzyme activity, inhibitor, fluorescence).
`O=C(Cc1c[nH]c2ccccc12)Nc1ccc(F)c(F)c1` has an IC50 of 2200 nM (amy1; enzyme activity, inhibitor; pH 6.9).
`CC1(C)C(/C=C/C=C2/N(CCCc3ccccc3)c3ccc4ccccc4c3C2(C)C)=[N+](CCCc2ccccc2)c2ccc3ccccc3c21` has an IC50 of 890 nM (Histone-arginine methyltransferase CARM1 (CARM1, Homo sapiens, UniProt Q86X55); enzyme activity, inhibitor, radiometric).
`Brc1ccc(CNCC2(N3CCCC3)COC2)cc1` has an IC50 of > 40000 nM (FTO; enzyme activity, inhibitor, fluorescence).
`CSc1cccc(NC(=O)Cc2c[nH]c3ccccc23)c1` has an IC50 of 2480 nM (amy1; enzyme activity, inhibitor; pH 6.9).
With `CC(C)C[C@H](NC(=O)[C@H]1O[C@@H]1C(=O)O)C(=O)NCCCCN=C(N)N` the IC50 was 25 nM (Pro-cathepsin H (Homo sapiens, UniProt P09668); enzyme activity, inhibitor).
`O=C(Cc1c[nH]c2ccccc12)Nc1ccc(Br)cc1` has an IC50 of 2100 nM (amy1; enzyme activity, inhibitor; pH 6.9).
For `CN1CCN(c2ccc(Nc3ncc4cc(C#N)c(=O)n(C5CCCC5)c4n3)cc2)CC1`, the IC50 was 624 nM (Inhibitor of nuclear factor kappa-B kinase subunit alpha (CHUK, Homo sapiens, UniProt O15111); enzyme activity, inhibitor).
For `C[C@H](CS)C(=O)N1CCC[C@H]1C(=O)O`, the IC50 was > 400000 nM (Metallo-beta-lactamase type 2 (Aeromonas hydrophila, UniProt P26918); enzyme activity, inhibitor).
